Key:
Heat shock protein HSP90 [1] = molecular target: T1, Heat shock protein HSP90 (Homo sapiens, UniProt P07900+P08238); assay: Inhibition of human HSP90 in HCT116 cells expressing Her2 gene assessed as degradation of Her2 after 4 hrs by luciferase reporter gene assay; type: cell-based; details: hct-116
How it was run: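 HCT116 cells stably transfected with Her2 kinase domain (aa 641–975) fused to firefly luciferase. Seeded at 10 000 per well in DMEM with 10% serum and left overnight. Compound added from DMSO (0.4% final) for 4 h. Steady-Glo added at room temperature for 5 min, then luminescence read.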

Mus musculus [2] = assay: Inhibition of HSP90 in mouse liver assessed as induction of HSP70 mRNA expression at 100 mg/kg, po after 6 hrs relative to control; type: functional
[3] = (§1) Metabolic stability in human liver microsomes assessed as percent of residual drug in presence of NADPH incubated for 40 mins by LC-ESI-MS/MS method; type: ADME, Microsome; details: liver microsomes, read-out: Stability
How it was run: (§2)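 Test article incubated in duplicate with human liver microsomes (0.5 mg/mL protein) in 100 mM potassium phosphate pH 7.4. Started with 1 mM NADPH. Stopped with acetonitrile at 0, 10, 20 and 40 min. LC-MS/MS peak area at 40 min reported as percent of 0 min. No-NADPH control incubated for 40 min.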

HCT-116 [4] = assay: Cytotoxicity against human HCT116 cells assessed as inhibition of tumor growth incubated for 72 hrs by luminometry; type: functional, cell-based; details: HCT-116, 72 h
How it was run: (§3)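 Cells seeded at 5000 per well in DMEM with 10% serum and left overnight. Compound added from DMSO dilutions (0.4% DMSO final) for 72 h. After 5 min at room temperature, ATPLite two-step lysis and substrate added, 5 min incubation, then luminescence read. Values are the mean of at least two experiments.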

Mus musculus [5] = assay: Hepatic clearance in Swiss nude mouse at 2.5 mg/kg, iv by LC-ESI-MS/MS method; type: ADME, organism-based, Liver; set-up: dose 2.5 mg/kg, route intravenous; details: in vivo
How it was run: (§4)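 Intravenous dose in mice, vehicle DMA/PEG300/EtOH/H2O 3/40/12/45. Sampling at 5, 15, 30, 60, 120, 240, 480 and 720 min, three or five animals per time point. Cardiac-puncture EDTA plasma. Acetonitrile protein precipitation with internal standard, then LC-ESI-MS/MS (10–10 000 ng/mL curve). Parameters by noncompartmental fit.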

[6] = Cytotoxicity against human NCI-ADR-RES cells overexpressing P-gp 1 assessed as inhibition of tumor growth incubated for 72 hrs by luminometry; type: functional, cell-based; how it was run: as §3
[7] = AUC in Swiss nude mouse at 100 mg/kg, po by LC-ESI-MS/MS method; type: ADME, organism-based; set-up: dose 100 mg/kg, route oral; details: plasma
How it was run: (§5)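 Single oral gavage in mice, vehicle 40% Captisol in phosphate buffer. EDTA plasma from cardiac puncture. Acetonitrile precipitation with internal standard, then LC-ESI-MS/MS quantitation against a 10–10 000 ng/mL standard curve. Cmax and AUC by noncompartmental analysis.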

[8] = AUC in Swiss nude mouse at 10 mg/kg, po by LC-ESI-MS/MS method; type: ADME, organism-based; set-up: dose 10 mg/kg, route oral; details: plasma
How it was run: (§6)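 Mice dosed by oral gavage, vehicle DMA/PEG300/EtOH/H2O (3/40/12/45, v/v/v/v). Blood drawn by cardiac puncture into EDTA plasma. Three or five animals per time point. Plasma precipitated with acetonitrile plus internal standard. Quantified by LC-ESI-MS/MS against a 10–10 000 ng/mL standard curve with QC samples. Noncompartmental analysis.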

Heat shock protein HSP90 [9] = molecular target: T1, Heat shock protein HSP90; assay: Inhibition of human HSP90 using BODIPY labelled geldanamycin as substrate by fluorescence polarization assay; type: protein assay
[10] = Cmax in Swiss nude mouse at 100 mg/kg, po by LC-ESI-MS/MS method; type: ADME, organism-based; set-up: dose 100 mg/kg, route oral; details: in vivo; how it was run: as §5
[11] = Half life in Swiss nude mouse at 2.5 mg/kg, iv by LC-ESI-MS/MS method; type: ADME, organism-based; set-up: dose 2.5 mg/kg, route intravenous; details: in vivo; how it was run: as §4
[12] = Tmax in Swiss nude mouse at 10 mg/kg, po by LC-ESI-MS/MS method; type: ADME, organism-based; set-up: dose 10 mg/kg, route oral; details: in vivo; how it was run: as §6
[13] = AUC in Swiss nude mouse at 2.5 mg/kg, iv by LC-ESI-MS/MS method; type: ADME, organism-based; set-up: dose 2.5 mg/kg, route intravenous; details: plasma; how it was run: as §4
[14] = Cmax in Swiss nude mouse at 10 mg/kg, po by LC-ESI-MS/MS method; type: ADME, organism-based; set-up: dose 10 mg/kg, route oral; details: in vivo; how it was run: as §6
[15] = Oral bioavailability in Swiss nude mouse at 100 mg/kg administered using captisol and phosphate buffer system formulation by LC-ESI-MS/MS method; details: in vivo
[16] = Volume of distribution in Swiss nude mouse at 2.5 mg/kg, iv by LC-ESI-MS/MS method; type: ADME, organism-based; set-up: dose 2.5 mg/kg, route intravenous; details: in vivo; how it was run: as §4
[17] = Oral bioavailability in Swiss nude mouse at 10 mg/kg by LC-ESI-MS/MS method; type: ADME, organism-based; details: in vivo; how it was run: as §6
Liver microsomes = assay: as §1; type: ADME, Microsome; details: microsomes, 40 min; how it was run: as §2
HCT-116 [18] = assay: Ratio of IC50 for human NCI-ADR-RES cells overexpressing P-gp1 to IC50 for human HCT116 cells; type: functional
[19] = Lipophilicity, log P of the compound; type: physicochemical; details: octanol/water
[20] = Solubility of compound in phosphate buffer at pH 7.4; type: physicochemical

Row | IC50 (Heat shock protein HSP90 [1]) [nM] | remaining at 40 min [3] [%] | CLH (Mus musculus [5]) [mL/min/kg] | AUC [7] [ng·h/mL] | AUC [8] [ng·h/mL] | IC50 (Heat shock protein HSP90 [9]) [nM] | Cmax [10] [ng/mL] | half-life [11] [min] | Tmax [12] [min] | AUC [13] [ng·h/mL] | Cmax [14] [ng/mL] | bioavailability [15] [%] | Vd [16] [L/kg] | bioavailability [17] [%] | Compound | fold change (FC) (Mus musculus [2]) | IC50 (HCT-116 [4]) [nM] | IC50 [6] [nM] | further results
1 | 74 | 45 | 28.53 | 40400 | 1190 | 150 | 11600 | 25.8 | 30 | 1460 | 564 | > 50 | 1.07 | 20 | C[C@H](O)C(=O)N1CCC(CCn2c(Sc3cc4c(cc3Br)OCCO4)nc3c(N)ncnc32)CC1 | 3.2 | 470 | 6500 | –
2 | – | – | – | – | – | – | – | – | – | – | – | – | – | – | Nc1ncnc2c1nc(Sc1cc3c(cc1Br)OCO3)n2CCC1C[C@H]2CC[C@@H](C1)O2 (some centres undefined) | – | – | – | Stability (Liver microsomes): Unstable
3 | – | – | – | – | – | – | – | – | – | – | – | – | – | – | CN1[C@@H]2CC[C@H]1CC(CCn1c(Sc3cc4c(cc3Br)OCO4)nc3c(N)ncnc31)C2 (some centres undefined) | – | – | – | Stability (Liver microsomes): Unstable
4 | 60 | 54 | 72.65 | 25100 | 1320 | 110 | 7780 | 30 | 15 | 574 | 588 | > 50 | 3 | 57 | Nc1ncnc2c1nc(Sc1cc3c(cc1Br)OCO3)n2CCC1CCN(C(=O)CO)CC1 | 18 | 380 | 2000 | –
5 | 320 | – | – | – | – | 900 | – | – | – | – | – | – | – | – | CC(C)N1CCC(CCn2c(Sc3cc4c(cc3Br)OCO4)nc3c(N)ncnc32)CC1 | – | 2580 | 7250 | Ratio IC50 (HCT-116 [18]): 2
6 | 49 | 42 | 43.08 | 38000 | 1180 | 60 | 8540 | 16.8 | 60 | 967 | 312 | > 50 | 1.05 | 30 | Nc1ncnc2c1nc(Sc1cc3c(cc1Br)OCCO3)n2CCC1CCN(C=O)CC1 | 2.3 | 670 | 2100 | –
7 | – | 0 | – | – | – | > 5000 | – | – | – | – | – | – | – | – | Nc1ncnc2c1nc(Sc1cc3c(cc1Br)OC(F)(F)O3)n2CCC1CCN(C=O)CC1 | – | – | – | logP [19]: 4.82
8 | 70 | 17 | 31.65 | 63900 | 1810 | 150 | 10900 | 30 | 60 | 1320 | 354 | > 50 | 1.45 | 35 | Nc1ncnc2c1nc(Sc1cc3c(cc1Br)OCO3)n2CCC1CCN(C=O)CC1 | 47 | 430 | 2800 | logP [19]: 3.42
9 | – | 75 | – | – | – | 80 | – | – | – | – | – | – | – | 0.4 | Nc1ncnc2c1nc(Sc1cc3c(cc1Br)OCO3)n2CCC(N)C1CC1 (centres undefined) | – | – | – | solubility [20]: > 100 µM
10 | 69 | 35 | 27.32 | 32600 | 1960 | 110 | 9300 | 36 | 60 | 1530 | 1180 | > 50 | 1.35 | 32 | C[C@@H](O)C(=O)N1CCC(CCn2c(Sc3cc4c(cc3Br)OCCO4)nc3c(N)ncnc32)CC1 | 3.8 | 920 | 9800 | –
11 | 90 | 58 | 25.22 | 50300 | 2410 | 110 | 8400 | 36 | 15 | 1650 | 1430 | > 50 | 1.32 | 37 | C[C@@H](O)C(=O)N1CCC(CCn2c(Sc3cc4c(cc3Br)OCO4)nc3c(N)ncnc32)CC1 | 24 | 640 | 3300 | –
12 | 40 | 45 | 80.55 | 18200 | 702 | 90 | 7530 | 51 | 15 | 517 | 55 | > 50 | 5.93 | 34 | Nc1ncnc2c1nc(Sc1cc3c(cc1Br)OCCO3)n2CCC1CCN(C(=O)CO)CC1 | 1.7 | 820 | 10000 | –
